Holding throughout (type): functional
One experiment deals with Periplaneta americana. Description: Ability to release internal calcium stores mediated by ryanodine receptor without activation of voltage-gated calcium channel of cockroach in CMT assay. In short, it runs like this: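 Embryonic Periplaneta americana neurons cultured 7–14 days on glass coverslips, loaded 30 min with Fura-2 AM (2 µM) plus 0.02% pluronic acid in saline (mM: NaCl 190, KCl 3.1, CaCl2 9.0, Tris 10.0, pH 7.2). Ratio imaging, 340/380 nm excitation, 510 nm emission, under perfusion. Caffeine 20 mM given first; only caffeine-responsive cells analysed. Test compounds applied 3 min at multiple rates (n ≥ 11).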

Another experiment deals with Heliothis virescens. Description: Lethal concentration required for 50% mortality in Tobacco budworm. In short, it runs like this: (§1)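 Larvae exposed to multiple test rates, 16 insects per rate. Mortality scored 96 h post-infestation as percent control = (dead/total) × 100. LC50 in ppm, with confidence intervals, from Probit analysis with maximum quasi-likelihood curve fitting.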

In another experiment the test system is Spodoptera frugiperda. The experiment in a line: Lethal concentration required for 50% mortality in Fall armyworm. In a few lines: as §1

≈ marks a conversion by molar mass, not a printed value.

As a reminder, the LC50 is the concentration that kills 50% of the test population. The low end stands for greater toxicity, the high end for lower toxicity. As for `Cc1cccc(C(=O)NC(C)C)c1NC(=O)c1cnc(C(F)(F)F)nc1C(C)C`, the CMT with Periplaneta americana amounted to 26.6 µM. Moreover, the LC50 in the experiment with Heliothis virescens stood at 42.3 µg/mL (≈ 104 µM); with Spodoptera frugiperda, 9.8 µg/mL (≈ 24 µM).

For `Cc1cccc(C(=O)NC(C)C)c1NC(=O)c1cnc(C(F)(F)F)nc1C`, the LC50 was 102 µg/mL (≈ 269 µM) with Heliothis virescens and 11.6 µg/mL (≈ 30.5 µM) with Spodoptera frugiperda.

As for `Cc1cccc(C(=O)NC(C)C)c1NC(=O)c1cc(C(F)(F)F)nn1C`, the CMT with Periplaneta americana amounted to 120 µM. Besides, the 50% lethal concentration (LC50) stood at 130 µg/mL (≈ 353 µM) in the experiment with Heliothis virescens and 29.6 µg/mL (≈ 80.4 µM) with Spodoptera frugiperda.

For the compound `Cc1cc(C(F)(F)F)ccc1C(=O)Nc1ccccc1C(=O)NC(C)C`, the CMT in the experiment with Periplaneta americana worked out at 39.3 µM. The LC50 in the experiment with Heliothis virescens was > 500 µg/mL; with Spodoptera frugiperda it was 27.3 µg/mL (≈ 74.9 µM).

Consider `Cc1cccc(C(=O)NC(C)C)c1NC(=O)c1ccc(C(F)(F)F)nc1C`, for which the figures for the LC50 in the experiment on Heliothis virescens and in the experiment on Spodoptera frugiperda were 327 µg/mL (≈ 862 µM) and 20.7 µg/mL (≈ 54.6 µM), respectively.

On to `CCn1nc(C(F)(F)F)cc1C(=O)Nc1c(C)cccc1C(=O)NC(C)C`, for which the LC50 came out at 158 µg/mL (≈ 413 µM) in the experiment on Heliothis virescens and 34.8 µg/mL (≈ 91 µM) in the experiment with Spodoptera frugiperda.

On to `CCc1nc(C(F)(F)F)ccc1C(=O)Nc1c(C)cccc1C(=O)NC(C)C`, for which the CMT in the experiment with Periplaneta americana stood at 20.6 µM. Further, the LC50 with Heliothis virescens worked out at 77.5 µg/mL (≈ 197 µM); in the experiment with Spodoptera frugiperda, 9.7 µg/mL (≈ 24.7 µM).

As to `Cc1cccc(C(=O)NC(C)C)c1NC(=O)c1cc(C(F)(F)F)nn1-c1ccccc1Cl`, the CMT in the experiment on Periplaneta americana was found to be 0.2 µM. The LC50 amounted to 3.4 µg/mL (≈ 7.31 µM) with Heliothis virescens and 0.05 µg/mL (≈ 0.108 µM) with Spodoptera frugiperda.

For the compound `COC(=O)N(C(=O)N1CO[C@@]2(C(=O)OC)Cc3cc(Cl)ccc3C2=N1)c1ccc(OC(F)(F)F)cc1` [INDOXACARB], the values for the LC50 in the experiment with Heliothis virescens and with Spodoptera frugiperda were 1.5 µg/mL (≈ 2.84 µM) and 0.5 µg/mL (≈ 0.947 µM), respectively.

Take `Cc1cc(Cl)cc(C(=O)NC(C)C)c1NC(=O)c1cc(C(F)(F)F)nn1-c1ncccc1Cl`: the CMT with Periplaneta americana came out at 0.1 µM. The compound further gave an LC50 in the experiment on Heliothis virescens of 0.02 µg/mL (≈ 0.04 µM).

On to `Cc1cc(C(F)(F)F)ccc1C(=O)Nc1c(C)cccc1C(=O)NC(C)C`, for which the LC50 in the experiment on Heliothis virescens was 256 µg/mL (≈ 675 µM); in the experiment with Spodoptera frugiperda it was 20.7 µg/mL (≈ 54.7 µM).

Turning to `CCNC(=O)c1cccc(C)c1NC(=O)c1ccc(C(F)(F)F)cc1C`, the LC50 in the experiment with Heliothis virescens was > 500 µg/mL; with Spodoptera frugiperda, 32.8 µg/mL (≈ 90 µM).

In the case of `Cc1cccc(C(=O)NC(C)C)c1NC(=O)c1cc(C(F)(F)F)nn1-c1ncccc1Cl`, in the experiment with Periplaneta americana, the CMT came out at 0.3 µM. Further, the results for the LC50 in the experiment on Heliothis virescens and in the experiment on Spodoptera frugiperda were 0.4 µg/mL (≈ 0.859 µM) and 0.1 µg/mL (≈ 0.215 µM), respectively.

As to `CC(C)NC(=O)c1cccc(Cl)c1NC(=O)c1cc(C(F)(F)F)nn1-c1ncccc1Cl`, the LC50 stood at 0.4 µg/mL (≈ 0.823 µM) with Heliothis virescens and 0.1 µg/mL (≈ 0.206 µM) with Spodoptera frugiperda.

As to `Cc1cccc(C(=O)NC(C)C)c1NC(=O)c1cc(C(F)(F)F)nn1C(C)C`, the LC50 in the experiment on Heliothis virescens came out at 36.4 µg/mL (≈ 91.8 µM); with Spodoptera frugiperda, 11.1 µg/mL (≈ 28 µM).

As to `Cc1cccc(C(=O)NC(C)C)c1NC(=O)c1ccc(C(F)(F)F)cc1`, the LC50 is > 500 µg/mL with Heliothis virescens and 16.9 µg/mL (≈ 46.4 µM) with Spodoptera frugiperda.

Turning to `Cc1cccc(C(=O)NC(C)C)c1NC(=O)c1ccc(C(F)(F)F)nc1C(C)C`, the LC50 is 55.5 µg/mL (≈ 136 µM) in the experiment on Heliothis virescens and 9.6 µg/mL (≈ 23.6 µM) in the experiment with Spodoptera frugiperda.

Turning to `CC(C)NC(=O)c1cccc(Cl)c1NC(=O)c1cc(C(F)(F)F)nn1-c1ccccc1Cl`, the CMT in the experiment on Periplaneta americana worked out at 0.3 µM. For the same compound, the LC50 with Heliothis virescens came to 3 µg/mL (≈ 6.18 µM); in the experiment with Spodoptera frugiperda, 0.1 µg/mL (≈ 0.206 µM).

Regarding `Cc1cc(C(F)(F)F)ccc1C(=O)Nc1cccc(C)c1C(=O)NC(C)C`, the results for the LC50 in the experiment with Heliothis virescens and in the experiment on Spodoptera frugiperda were > 500 µg/mL and 77 µg/mL (≈ 203 µM), respectively.

`Cc1cccc(C(=O)NC(C)C)c1NC(=O)c1cc(C(F)(F)F)nn1-c1ccc(Cl)cc1`: the LC50 in the experiment with Heliothis virescens and in the experiment on Spodoptera frugiperda was > 500 µg/mL in each case.

For `CCc1nc(C(F)(F)F)ncc1C(=O)Nc1c(C)cccc1C(=O)NC(C)C`, the LC50 in the experiment on Heliothis virescens was 41 µg/mL (≈ 104 µM); in the experiment on Spodoptera frugiperda, 9 µg/mL (≈ 22.8 µM).

With `Cc1cccc(C(=O)NC(C)C)c1NC(=O)c1cc(C(F)(F)F)nn1-c1cccc(Cl)c1`, the LC50 in the experiment on Heliothis virescens and in the experiment with Spodoptera frugiperda was > 500 µg/mL in each case.

Turning to `Cc1cccc(C(=O)NC(C)C)c1NC(=O)c1cc(C(F)(F)F)nn1-c1ccccc1`, the results for the LC50 in the experiment with Heliothis virescens and in the experiment on Spodoptera frugiperda were 354 µg/mL (≈ 822 µM) and 26 µg/mL (≈ 60.4 µM), respectively.

Turning to `CNC(=O)c1cccc(C)c1NC(=O)c1ccc(C(F)(F)F)cc1C`, the results for the LC50 in the experiment on Heliothis virescens and in the experiment on Spodoptera frugiperda were > 500 µg/mL and 60.1 µg/mL (≈ 172 µM), respectively.

On to `CC1(C)C(C=C(Cl)Cl)C1C(=O)OC(C#N)c1cccc(Oc2ccccc2)c1` (stereo not drawn) [ALPHA-CYPERMETHRIN], for which the LC50 is 13.5 µg/mL (≈ 32.4 µM) with Heliothis virescens and 2.1 µg/mL (≈ 5.04 µM) in the experiment on Spodoptera frugiperda.

(Values after ChEMBL document CHEMBL1143482, “Insecticidal anthranilic diamides: a new class of potent ryanodine receptor activators” (2005).)
